Measurements: ChEMBL document CHEMBL1145475, “Expression and purification of an active form of the Mycobacterium leprae DNA gyrase and its inhibition by quinolones” (Antimicrob Agents Chemother, 2007)
Activity calls are given as the source filed them. No cut-off for these calls is given here.

Assays:
Mycobacterium leprae [1] = test: Inhibition of Mycobacterium leprae recombinant DNA gyrase expressed in Escherichia coli assessed as inhibition of pBR322 DNA supercoiling
In short: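 His-tagged M. leprae GyrA and GyrB were expressed separately in E. coli, purified by nickel chelate chromatography, and reconstituted (1 U gyrase). Substrate was 0.4 μg relaxed pBR322 in 40 mM Tris-HCl pH 7.5, 25 mM KCl, 20 mM Mg acetate, 2 mM spermidine, 4 mM DTT, tRNA, BSA, and 3 mM ATP, run 1 h at 30°C.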

Mycobacterium leprae [2] = test: Antibacterial activity against Mycobacterium leprae at 5 ug/mL after 11 to 18 days; format: functional
Mycobacterium leprae [3] = test: Antibacterial activity in Mycobacterium leprae infected mouse foot-pad model assessed as parasite killing at >150 mg/kg/day after 9 months; format: functional
Mycobacterium leprae [4] = test: Effect on Mycobacterium leprae recombinant DNA gyrase expressed in Escherichia coli assessed as enhancement of supercoiled pBR322 DNA cleavage
Mycobacterium leprae [5] = test: Antibacterial activity in Mycobacterium leprae infected mouse foot-pad model assessed as parasite killing at 150 mg/kg/day after 9 months; format: functional
Mycobacterium leprae [6] = test: Antibacterial activity in Mycobacterium leprae infected mouse foot-pad model assessed as parasite killing at >300 mg/kg/day after 9 months; format: functional
Mycobacterium leprae [7] = test: Antibacterial activity in Mycobacterium leprae infected mouse foot-pad model assessed as parasite killing at 25 mg/kg/day after 9 months; format: functional
Mycobacterium leprae [8] = test: Antibacterial activity in Mycobacterium leprae infected mouse foot-pad model assessed as parasite killing at 15 mg/kg/day after 9 months; format: functional
Mycobacterium leprae [9] = test: Antibacterial activity in Mycobacterium leprae infected mouse foot-pad model assessed as parasite killing at 50 mg/kg/day after 9 months; format: functional

SMILES | IC50 (Mycobacterium leprae [1]) | Activity (Mycobacterium leprae [2]) | CC25 (Mycobacterium leprae [4]) | further results
O=C(O)c1cn(C2CC2)c2cc(N3CCNCC3)c(F)cc2c1=O [CIPROFLOXACIN] | 3.5 µg/mL | 32 | – | Activity (Mycobacterium leprae [3]): >99%
NC1CCN(c2c(F)cc3c(=O)c(C(=O)O)cn(C4CC4)c3c2Cl)C1 (stereo not drawn) [CLINAFLOXACIN] | 3 µg/mL | – | 0.6 µg/mL | –
C[C@H]1NCc2cc(-c3ccc4c(=O)c(C(=O)O)cn(C5CC5)c4c3OC(F)F)ccc21 [GARENOXACIN] | 3.5 µg/mL | – | 3 µg/mL | –
COc1c(N2CCNC(C)C2)c(F)cc2c(=O)c(C(=O)O)cn(C3CC3)c12 (stereo not drawn) [GATIFLOXACIN] | 2 µg/mL | – | 1 µg/mL | –
C[C@H]1COc2c(N3CCN(C)CC3)c(F)cc3c(=O)c(C(=O)O)cn1c23.C[C@H]1COc2c(N3CCN(C)CC3)c(F)cc3c(=O)c(C(=O)O)cn1c23.O [LEVOFLOXACIN] | 7 µg/mL | – | 3 µg/mL | –
COc1c(N2C[C@@H]3CCCN[C@@H]3C2)c(F)cc2c(=O)c(C(=O)O)cn(C3CC3)c12 [MOXIFLOXACIN] | – | – | – | Activity (Mycobacterium leprae [5]): >99%
CCn1cc(C(=O)O)c(=O)c2ccc(C)nc21 [NALIDIXIC ACID] | 300 µg/mL | – | – | Activity (Mycobacterium leprae [4]): inactive
CC1COc2c(N3CCN(C)CC3)c(F)cc3c(=O)c(C(=O)O)cn1c23 (stereo not drawn) [OFLOXACIN] | 10 µg/mL | 20 | 10 µg/mL | Activity (Mycobacterium leprae [5]): >99%
CCn1cc(C(=O)O)c(=O)c2cc3c(cc21)OCO3 [OXOLINIC ACID] | 170 µg/mL | – | – | Activity (Mycobacterium leprae [4]): inactive
CCn1cc(C(=O)O)c(=O)c2cc(F)c(N3CCN(C)CC3)cc21 [PEFLOXACIN] | 23 µg/mL | 29 | – | Activity (Mycobacterium leprae [6]): >99%
N[C@@H]1CN(c2c(F)cc3c(=O)c(C(=O)O)cn([C@@H]4C[C@@H]4F)c3c2Cl)CC12CC2 [SITAFLOXACIN ANHYDROUS] | 1 µg/mL | – | 0.5 µg/mL | Activity (Mycobacterium leprae [7]): >99%
C[C@@H]1CN(c2c(F)c(N)c3c(=O)c(C(=O)O)cn(C4CC4)c3c2F)C[C@H](C)N1 [SPARFLOXACIN] | 5 µg/mL | – | 1 µg/mL | Activity (Mycobacterium leprae [8]): >99%
CC1CN(c2cc3c(cc2F)c(=O)c(C(=O)O)cn3-c2ccc(F)cc2F)CCN1 (stereo not drawn) [TEMAFLOXACIN] | 26 µg/mL | 29 | 11 µg/mL | Activity (Mycobacterium leprae [9]): >99%
